Measured values from PMC6697428 (SLAS discovery : advancing life sciences R & D, 2018).
pEC50: −log10 of the molar value. Like-named read-outs stand apart in the source and are kept apart here.

Tests used:
[1] = tested on: ISG15 in THP-1 cells; test: Immunoblot of IFN-α induced ISG15 protein expression; type: cell-based, human; details: 24 h
[2] = tested on: ISRE-bla THP-1 cells; test: ISRE-bla THP-1 FRET reporter assay for prolonged IFN-α induced ISRE activation; type: cell-based, human
[3] = tested on: STAT1 phosphorylation in THP-1 cells; test: Immunoblot of STAT1 phosphorylation after IFN-α; type: cell-based, human; details: 1 μM compound pre-treatment 12 h, then IFN-α
[4] = tested on: THP-1 cells; test: MTT cell viability assay; type: cell-based, human; details: for relative viability (MTT): 5 μM compound, overnight, relative to vehicle control (0.5% DMSO)
Outline: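 THP-1 cells in 96-well plates were exposed to test compound at 5 μM for 18 h. MTT (0.5 mg/ml in assay media) was then added for 4–6 h. Cells were lysed overnight in 15% w/v SDS with 0.12% v/v 12N HCl. Absorbance was read at 570 nm against a 650 nm reference and expressed relative to vehicle (0.5% DMSO) wells.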

[5] = tested on: human THP-1 cells; test: q-PCR of ISG15 and ISG56 gene expression in THP-1 cells; type: cell-based; details: 1 μM compound, 1000 U/mL IFN-α, 8 h, compared to vehicle
[6] = tested on: murine bone marrow derived dendritic cells; type: cell-based, mouse; details: 5 μM compound in presence of IFN-α, compared to IFN-α alone

| Compound | levels of IFN-α induced ISG15 protein ([1]; 1 μM compound with IFN-α) | amounts of ISG15 protein without IFN-α ([1]; compound alone) | FRET ratio in the absence of exogenous interferon ([2]; no IFN-α, even at higher concentrations of the compounds) | pEC50 ([2]; read-out: relative EC50 (ISRE activity), with 100 U/mL IFN, 16 h) | level of p-STAT1 after 30 minutes ([3]; 30 minutes) | level of p-STAT1 at 6 h post stimulation ([3]; 6 h) | relative viability (MTT) [4] | % relative viability, dose response cytotoxicity ([4]; absence of IFN-α, dose response starting with 50 μM) | increase in gene expression for both ISG15 and ISG56 [5] | mRNA expression of Isg56, Isg15, Ifi2712a, Irf7, Ifi16 [6] | mRNA expression of Isg56, Isg15, Ifi2712a, Irf7, Ifi16 ([6]; listed as KX2–391) | relative viability (MTT) ([4]; 5 µM) | relative viability (MTT) ([4]; listed as Belinostat, 5 µM) |
| --- | --- | --- | --- | --- | --- | --- | --- | --- | --- | --- | --- | --- | --- |
| O=C(Cc1ccc(-c2ccc(OCCN3CCOCC3)cc2)cn1)NCc1ccccc1 [Compound 24, KX2–391] | increased | did not increase | no increase | 5.78 | elevated | minimal residual effect | without significant toxicity | > 75% | ~2 fold | significantly increased | increased |  |  |
| O=C(/C=C/c1cccc(S(=O)(=O)Nc2ccccc2)c1)NO [Compound 26, belinostat] |  |  |  |  |  |  |  |  |  |  |  | toxic | relatively toxic |
